In ChEMBL document CHEMBL5329147, “Synthesis of tryptanthrin appended dispiropyrrolidine oxindoles and their antibacterial evaluation” (RSC Med Chem, 2023):

Key:
[1] = tested on: Staphylococcus aureus; test: Antibacterial activity against methicillin resistant Staphylococcus aureus NRS 198 assessed as bacterial growth inhibition incubated for 18 to 24 hrs by broth microdilution method; assay type: functional; settings: time 18-24 hrs
Method in brief: (§1)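 CLSI broth microdilution in MHBII; overnight starter cultures (single MHA colony, 37 °C, shaking) adjusted by OD600 to 10^6 CFU/mL. Compounds from DMSO stocks (10 mg/mL), two-fold series 64–0.5 mg/L. Incubation 37 °C, 18-24 h. MIC = lowest concentration with no visible growth. Three independent determinations, each in duplicate.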

[2] = tested on: Staphylococcus aureus; test: Antibacterial activity against methicillin resistant Staphylococcus aureus NRS 193 assessed as bacterial growth inhibition incubated for 18 to 24 hrs by broth microdilution method; assay type: functional; settings: time 18-24 hrs; method in brief: as §1
[3] = tested on: Staphylococcus aureus; test: Antibacterial activity against methicillin resistant Staphylococcus aureus NRS 129 assessed as bacterial growth inhibition incubated for 18 to 24 hrs by broth microdilution method; assay type: functional; settings: time 18-24 hrs; method in brief: as §1
[4] = tested on: Staphylococcus aureus; test: Antibacterial activity against methicillin resistant Staphylococcus aureus NRS 192 assessed as bacterial growth inhibition incubated for 18 to 24 hrs by broth microdilution method; assay type: functional; settings: time 18-24 hrs; method in brief: as §1
[5] = tested on: Staphylococcus aureus; test: Antibacterial activity against methicillin sensitive Staphylococcus aureus ATCC 29213 assessed as bacterial growth inhibition incubated for 18 to 24 hrs by broth microdilution method; assay type: functional; settings: time 18-24 hrs; method in brief: as §1
[6] = tested on: Staphylococcus aureus; test: Synergistic antibacterial activity against Staphylococcus aureus ATCC 29213 assessed as bacterial growth inhibition incubated for 24 hrs in presence of (S)-8''-Bromo-1-ethyl-1'-methyl-2,12''-dioxo-12''H-dispiro[indoline-3,4'-pyrrolidine-2',6''-indolo[2,1-b]quinazoline]-3',3'-dicarbonitrile by checkerboard assay; assay type: functional
Method in brief: (§2)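 Checkerboard in 96-well plates: two-fold serial dilutions, one agent along abscissa, partner antibiotic along ordinate. Wells received ~10⁵ CFU/mL S. aureus ATCC 29213 in MHBII. Incubation 37 °C, 24 h. ΣFIC = FIC A + FIC B, each FIC being combination MIC divided by MIC alone.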

[7] = tested on: Klebsiella pneumoniae; test: Antibacterial activity against Klebsiella pneumoniae BAA 1705 assessed as bacterial growth inhibition incubated for 18 to 24 hrs by broth microdilution method; assay type: functional; settings: time 18-24 hrs
Method in brief: (§3)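 CLSI broth microdilution. Overnight starter cultures (single colony, MHBII, 37 °C, shaking 18–24 h) were diluted by OD600 to 10^6 CFU/mL in MHBII. Two-fold dilutions from […] were made from 10 mg/mL DMSO stocks, then incubated 37 °C for 18-24 h. The MIC was the lowest concentration with no visible growth. Three independent runs, duplicate samples.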

[8] = tested on: Staphylococcus aureus; test: Antibacterial activity against methicillin resistant Staphylococcus aureus NRS 194 assessed as bacterial growth inhibition incubated for 18 to 24 hrs by broth microdilution method; assay type: functional; settings: time 18-24 hrs; method in brief: as §1
[9] = tested on: Staphylococcus aureus; test: Antibacterial activity against methicillin resistant Staphylococcus aureus NRS 119 assessed as bacterial growth inhibition incubated for 18 to 24 hrs by broth microdilution method; assay type: functional; settings: time 18-24 hrs; method in brief: as §1
[10] = tested on: Staphylococcus aureus; test: Antibacterial activity against vancomycin resistant Staphylococcus aureus […] 4 assessed as bacterial growth inhibition incubated for 18 to 24 hrs by broth microdilution method; assay type: functional; settings: time 18-24 hrs; method in brief: as §1
[11] = tested on: Staphylococcus aureus; test: Antibacterial activity against methicillin resistant Staphylococcus aureus NRS 186 assessed as bacterial growth inhibition incubated for 18 to 24 hrs by broth microdilution method; assay type: functional; settings: time 18-24 hrs; method in brief: as §1
[12] = tested on: Staphylococcus aureus; test: Antibacterial activity against Staphylococcus aureus ATCC 29213 assessed as bacterial growth inhibition incubated for 18 to 24 hrs by broth microdilution method; assay type: functional; settings: time 18-24 hrs; method in brief: as §3
[13] = tested on: Staphylococcus aureus; test: Antibacterial activity against methicillin resistant Staphylococcus aureus NRS 191 assessed as bacterial growth inhibition incubated for 18 to 24 hrs by broth microdilution method; assay type: functional; settings: time 18-24 hrs; method in brief: as §1
[14] = tested on: Staphylococcus aureus; test: Antibacterial activity against vancomycin resistant Staphylococcus aureus […] 12 assessed as bacterial growth inhibition incubated for 18 to 24 hrs by broth microdilution method; assay type: functional; settings: time 18-24 hrs; method in brief: as §1
[15] = tested on: Staphylococcus aureus; test: Synergistic antibacterial activity against Staphylococcus aureus ATCC 29213 assessed as bacterial growth inhibition incubated for 24 hrs in presence of ceftazidime by checkerboard assay; assay type: functional; method in brief: as §2
[16] = tested on: Escherichia coli; test: Antibacterial activity against Escherichia coli ATCC 25922 assessed as bacterial growth inhibition incubated for 18 to 24 hrs by broth microdilution method; assay type: functional; settings: time 18-24 hrs; method in brief: as §3
[17] = tested on: Staphylococcus aureus; test: Synergistic antibacterial activity against Staphylococcus aureus ATCC 29213 assessed as bacterial growth inhibition incubated for 24 hrs in presence of minocycline by checkerboard assay; assay type: functional; method in brief: as §2
[18] = tested on: Staphylococcus aureus; test: Synergistic antibacterial activity against Staphylococcus aureus ATCC 29213 assessed as fractional inhibitory concentration index incubated for 24 hrs in the presence of daptomycin by checkerboard assay; assay type: functional
Method in brief: (§4)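 Checkerboard in 96-well plates. The test agent was diluted two-fold along one axis and the partner antibiotic two-fold along the other, with ~10^5 CFU/mL inoculum, 37 °C for 24 h. ΣFIC = FIC A + FIC B, each FIC being the MIC in combination divided by the MIC alone.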

[19] = tested on: Staphylococcus aureus; test: Synergistic antibacterial activity against Staphylococcus aureus ATCC 29213 assessed as fractional inhibitory concentration index incubated for 24 hrs in the presence of rifampicin by checkerboard assay; assay type: functional; method in brief: as §4
[20] = tested on: Staphylococcus aureus; test: Synergistic antibacterial activity against Staphylococcus aureus ATCC 29213 assessed as fractional inhibitory concentration index incubated for 24 hrs in the presence of levofloxacin by checkerboard assay; assay type: functional; method in brief: as §4
[21] = tested on: Staphylococcus aureus; test: Synergistic antibacterial activity against Staphylococcus aureus ATCC 29213 assessed as bacterial growth inhibition incubated for 24 hrs in presence of rifampicin by checkerboard assay; assay type: functional; method in brief: as §2
[22] = tested on: Staphylococcus aureus; test: Synergistic antibacterial activity against Staphylococcus aureus ATCC 29213 assessed as fractional inhibitory concentration index incubated for 24 hrs in the presence of ceftazidime by checkerboard assay; assay type: functional; method in brief: as §4
[23] = tested on: Pseudomonas aeruginosa; test: Antibacterial activity against Pseudomonas aeruginosa ATCC 27853 assessed as bacterial growth inhibition incubated for 18 to 24 hrs by broth microdilution method; assay type: functional; settings: time 18-24 hrs; method in brief: as §3
[24] = tested on: Staphylococcus aureus; test: Synergistic antibacterial activity against Staphylococcus aureus ATCC 29213 assessed as fractional inhibitory concentration index incubated for 24 hrs in the presence of vancomycin by checkerboard assay; assay type: functional; method in brief: as §4
[25] = tested on: Staphylococcus aureus; test: Synergistic antibacterial activity against Staphylococcus aureus ATCC 29213 assessed as fractional inhibitory concentration index incubated for 24 hrs in the presence of meropenem by checkerboard assay; assay type: functional; method in brief: as §4
[26] = tested on: Acinetobacter baumannii; test: Antibacterial activity against Acinetobacter baumannii BAA-1605 assessed as bacterial growth inhibition incubated for 18 to 24 hrs by broth microdilution method; assay type: functional; settings: time 18-24 hrs; method in brief: as §3
[27] = tested on: Staphylococcus aureus; test: Synergistic antibacterial activity against Staphylococcus aureus ATCC 29213 assessed as fractional inhibitory concentration index incubated for 24 hrs in the presence of minocycline by checkerboard assay; assay type: functional; method in brief: as §4
[28] = tested on: Staphylococcus aureus; test: Synergistic antibacterial activity against Staphylococcus aureus ATCC 29213 assessed as fractional inhibitory concentration index incubated for 24 hrs in the presence of linezolid by checkerboard assay; assay type: functional; method in brief: as §4
[29] = tested on: Staphylococcus aureus; test: Synergistic antibacterial activity against Staphylococcus aureus ATCC 29213 assessed as bacterial growth inhibition incubated for 24 hrs in presence of levofloxacin by checkerboard assay; assay type: functional; method in brief: as §2
[30] = tested on: Staphylococcus aureus; test: Synergistic antibacterial activity against Staphylococcus aureus ATCC 29213 assessed as bacterial growth inhibition incubated for 24 hrs in presence of gentamycin by checkerboard assay; assay type: functional; method in brief: as §2
[31] = tested on: Staphylococcus aureus; test: Synergistic antibacterial activity against Staphylococcus aureus ATCC 29213 assessed as bacterial growth inhibition incubated for 24 hrs in presence of vancomycin by checkerboard assay; assay type: functional; method in brief: as §2
[32] = tested on: Staphylococcus aureus; test: Synergistic antibacterial activity against Staphylococcus aureus ATCC 29213 assessed as bacterial growth inhibition incubated for 24 hrs in presence of daptomycin by checkerboard assay; assay type: functional; method in brief: as §2
[33] = tested on: Staphylococcus aureus; test: Synergistic antibacterial activity against Staphylococcus aureus ATCC 29213 assessed as bacterial growth inhibition incubated for 24 hrs in presence of linezolid by checkerboard assay; assay type: functional; method in brief: as §2
[34] = tested on: Staphylococcus aureus; test: Synergistic antibacterial activity against Staphylococcus aureus ATCC 29213 assessed as fractional inhibitory concentration index incubated for 24 hrs in the presence of gentamycin by checkerboard assay; assay type: functional; method in brief: as §4
[35] = tested on: Staphylococcus aureus; test: Bactericidal activity against Staphylococcus aureus ATCC 29213 assessed as reduction in bacterial load at 10 times of MIC incubated for 24 hrs by time kill analysis; assay type: functional
Method in brief: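 Time-kill assay. ~10^6 CFU/mL in MHBII was exposed to 1X and 10X MIC, 37 °C with shaking for 24 h. Samples were taken at 0, 1, 6 and 24 h, serially diluted in PBS, plated on MHA and incubated 37 °C 18–20 h. Colonies were counted as CFU/mL survivors. Three repeats in duplicate; mean plotted.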

[36] = Selectivity ratio of CC50 for African green monkey Vero cells to MIC against Staphylococcus aureus ATCC 29213; assay type: toxicity, cell-based
[37] = tested on: Staphylococcus aureus; test: Synergistic antibacterial activity against Staphylococcus aureus ATCC 29213 assessed as bacterial growth inhibition incubated for 24 hrs in presence of meropenem by checkerboard assay; assay type: functional; method in brief: as §2
[38] = tested on: Vero; test: Cytotoxicity against African green monkey Vero cells assessed as cell viability incubated for 72 hrs by MTT assay; assay type: toxicity, cell-based; settings: chlorocebus sabaeus
Method in brief: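 MTT assay on Vero cells, ~10^3 cells/well, 37 °C, 5% CO2. Compound was added at 24 h (100-12.5 μg/mL) for 72 h, then MTT for 4 h at 37 °C. Formazan was dissolved in DMSO and read at 540 nm. CC50 was the lowest concentration giving 50% viability loss. Doxorubicin positive control; triplicate.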

[39] = Staphylococcus aureus, ATCC 29213, read-out: MIC

C[C@H]1COc2c(N3CCN(C)CC3)c(F)cc3c(=O)c(C(=O)O)cn1c23 [LEVOFLOXACIN ANHYDROUS]
0.25 µg/mL: MIC [3] | MIC [12]
0.125 µg/mL: MIC [5] | MIC [6] | MIC [8] | MIC [12, 39]
16 µg/mL: MIC [9] | MIC [13]
4 µg/mL: MIC [4] | MIC [11]
64 µg/mL: MIC [7]
32 µg/mL: MIC [1] | MIC [2] | MIC [14]
> 64 µg/mL: MIC [10]

CCN1C(=O)[C@@]2(CN(C)C3(c4cc(Br)ccc4-n4c3nc3ccccc3c4=O)C2(C#N)C#N)c2ccccc21 (stereo partly drawn)
2: FIC [18] | FIC [19] | FIC [20] | FIC [22] | FIC [24] | FIC [25] | FIC [27] | FIC [28] | FIC [34]
~2.7 log10CFU/ml: Activity ([35]; record 2)
active: Activity [35] Dose-Dependent Effect
Non-Toxic: Activity [38]
40: selectivity ratio [36]
0.25 µg/mL: MIC [15] | MIC [2] | MIC [17] | MIC [21] | MIC [11] | MIC [29] | MIC [30] | MIC [31] | MIC [32] | MIC [33] | MIC [14] | MIC [37]
0.5 µg/mL: MIC [8] | MIC [10]
> 64 µg/mL: MIC [16] | MIC [7] | MIC [23] | MIC [26]
0.125 µg/mL: MIC [1] | MIC [3] | MIC [4] | MIC [5] | MIC [9] | MIC [12, 39]
0.063 µg/mL: MIC [13]
